# In publication PMC3115441 (Chemical biology & drug design, 2011):
# Entries after “also recorded” stand apart in the source; their conditions may differ. Where two headings read alike, the source gives them in different places.
# Experiments:
# [1] = molecular target: Sigma1 (Rattus norvegicus, UniProt Q9R0C9); test: NIMH-PDSP radioligand binding, Sigma-1
# [2] = test system: PCP site of the NMDA receptor complex; test: [3H]; assay type: binding, rat; conditions: for % inhibition of 1 nM [3H] (+)-MK-801: compound at 10 μM (10,000 nM); for IC50: rat forebrain homogenate, 1 nM (+)-[3H]MK-801; for Ki: read-out: NMDA affinity Ki, calculated by Cheng and Prusoff equation
# How it was run: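 Washed rat forebrain homogenate (30 ug/mL protein) in 10 mM HEPES, pH 7.4, with 1 nM (+)-[3H]MK-801, 100 uM glutamate, 30 uM glycine and varied competitor concentrations. Nonspecific binding was set with 30 uM (+)-MK-801. Incubation ran 2 h at room temperature, then vacuum filtration onto GF/B filters, three buffer washes and scintillation counting.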
# [3] = molecular target: Serotonin 2A (5-HT2A) (Homo sapiens, UniProt P28223); test: NIMH-PDSP radioligand binding, 5-HT2A
# [4] = molecular target: Dopamine 2 (D2) (Homo sapiens, UniProt P14416); test: NIMH-PDSP radioligand binding, D2
# [5] = molecular target: Norepinephrine Transporter (NET) (Homo sapiens, UniProt P23975); test: NIMH-PDSP radioligand binding, NET
# [6] = test system: MES-induced seizures; test: Maximal electroshock; assay type: in vivo, mice; conditions: for MES (30) N/F, animals active over tested: 30 mg/kg i.p.; for MES (100) N/F, animals active over tested: 100 mg/kg i.p.; for MES protection (in words): 100 mg/kg; for MES neuroprotective activity (in words): mouse, in vivo
# How it was run: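 Mice received test compound i.p. at 30, 100 or 300 mg/kg in 0.01 ml/g and were tested at various intervals after dosing. Corneal electrodes primed with 0.5% tetracaine HCl electrolyte delivered 60 Hz alternating current, 50 mA, for 0.2 s. An animal counted as protected when the hindlimb tonic extensor component was abolished. Results are scored as animals protected over tested.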
# [7] = molecular target: T1, Sigma2 (Rattus norvegicus, UniProt Q5U3Y7); test: NIMH-PDSP radioligand binding, Sigma-2
# T1 sequence (Q5U3Y7 1-176): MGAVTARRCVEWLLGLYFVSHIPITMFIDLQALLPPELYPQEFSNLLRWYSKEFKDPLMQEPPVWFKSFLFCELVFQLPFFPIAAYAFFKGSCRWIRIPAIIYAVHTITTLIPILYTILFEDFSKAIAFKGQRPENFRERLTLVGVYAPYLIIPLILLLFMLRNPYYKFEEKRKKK
# [8] = test system: mice; test: Acute toxicity, minimal motor impairment; assay type: in vivo; conditions: for TOX (30) N/F, animals toxic over tested / TOX (100) N/F, animals toxic over tested / TOX (300) N/F, animals toxic over tested: rotorod; for TOX (30) N/F, animals toxic over tested: 30 mg/kg
# [9] = test system: Metrazol-induced clonic seizures; test: Subcutaneous Metrazol seizure threshold test; assay type: in vivo, mice; conditions: for scMET (30) N/F, animals active over tested: 30 mg/kg; for scMET (100) N/F, animals active over tested: 100 mg/kg; for scMET (300) N/F, animals active over tested: 300 mg/kg
# [10] = molecular target: Dopamine Transporter (DAT) (Homo sapiens, UniProt Q01959); test: NIMH-PDSP radioligand binding, DAT
# [11] = molecular target: κ- opioid receptors (KOR) (Rattus norvegicus, UniProt P34975); test: NIMH-PDSP radioligand binding, KOR
# [12] = molecular target: Dopamine 1 (D1) (Homo sapiens, UniProt P21728); test: NIMH-PDSP radioligand binding, D1
# [13] = molecular target: Serotonin Transporter (SERT) (Homo sapiens, UniProt P31645); test: NIMH-PDSP radioligand binding, SERT
# [14] = molecular target: μ- opioid receptors (MOR) (Homo sapiens, UniProt P35372); test: NIMH-PDSP radioligand binding, MOR
# μ- opioid receptors (MOR), sequence (P35372 whole entry): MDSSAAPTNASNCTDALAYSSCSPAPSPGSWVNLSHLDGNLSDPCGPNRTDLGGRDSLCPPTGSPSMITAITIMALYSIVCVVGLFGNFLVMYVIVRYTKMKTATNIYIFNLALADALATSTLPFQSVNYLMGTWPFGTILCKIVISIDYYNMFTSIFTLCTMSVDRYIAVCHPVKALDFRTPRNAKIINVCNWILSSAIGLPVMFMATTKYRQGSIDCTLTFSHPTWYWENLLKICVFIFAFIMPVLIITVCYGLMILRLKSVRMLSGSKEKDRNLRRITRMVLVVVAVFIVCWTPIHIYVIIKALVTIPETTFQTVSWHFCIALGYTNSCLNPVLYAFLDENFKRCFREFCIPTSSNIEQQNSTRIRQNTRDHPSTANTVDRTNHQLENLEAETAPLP
# Serotonin Transporter (SERT), sequence (P31645 whole entry): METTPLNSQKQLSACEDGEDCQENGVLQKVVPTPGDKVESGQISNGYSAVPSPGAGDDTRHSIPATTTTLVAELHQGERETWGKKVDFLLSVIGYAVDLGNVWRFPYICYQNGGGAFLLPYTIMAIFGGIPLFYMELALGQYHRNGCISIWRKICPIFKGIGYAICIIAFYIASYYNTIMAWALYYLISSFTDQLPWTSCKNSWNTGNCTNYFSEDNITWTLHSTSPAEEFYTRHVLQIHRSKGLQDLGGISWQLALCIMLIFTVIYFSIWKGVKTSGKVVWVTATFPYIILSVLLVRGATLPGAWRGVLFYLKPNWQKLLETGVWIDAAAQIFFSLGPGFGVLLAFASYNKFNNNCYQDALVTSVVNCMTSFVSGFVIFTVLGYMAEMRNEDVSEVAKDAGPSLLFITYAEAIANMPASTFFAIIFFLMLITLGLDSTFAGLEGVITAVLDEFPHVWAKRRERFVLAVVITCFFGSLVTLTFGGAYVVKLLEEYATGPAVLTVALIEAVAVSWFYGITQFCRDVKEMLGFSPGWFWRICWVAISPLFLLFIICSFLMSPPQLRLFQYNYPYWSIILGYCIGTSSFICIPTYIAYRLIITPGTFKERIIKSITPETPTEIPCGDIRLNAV
# Dopamine 2 (D2), sequence (P14416 whole entry): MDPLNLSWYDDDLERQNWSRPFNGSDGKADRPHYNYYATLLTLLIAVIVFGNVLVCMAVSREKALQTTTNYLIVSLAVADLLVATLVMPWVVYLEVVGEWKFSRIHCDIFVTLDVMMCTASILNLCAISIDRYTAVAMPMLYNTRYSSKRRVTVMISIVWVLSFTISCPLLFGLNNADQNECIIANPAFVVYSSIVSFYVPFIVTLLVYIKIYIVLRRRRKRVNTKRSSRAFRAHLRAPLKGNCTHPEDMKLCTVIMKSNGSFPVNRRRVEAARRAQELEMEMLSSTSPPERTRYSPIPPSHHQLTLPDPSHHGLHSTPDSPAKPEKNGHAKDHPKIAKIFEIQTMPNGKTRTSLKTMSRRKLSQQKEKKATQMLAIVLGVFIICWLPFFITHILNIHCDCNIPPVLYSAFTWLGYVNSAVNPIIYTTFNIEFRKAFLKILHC
# Norepinephrine Transporter (NET), sequence (P23975 whole entry): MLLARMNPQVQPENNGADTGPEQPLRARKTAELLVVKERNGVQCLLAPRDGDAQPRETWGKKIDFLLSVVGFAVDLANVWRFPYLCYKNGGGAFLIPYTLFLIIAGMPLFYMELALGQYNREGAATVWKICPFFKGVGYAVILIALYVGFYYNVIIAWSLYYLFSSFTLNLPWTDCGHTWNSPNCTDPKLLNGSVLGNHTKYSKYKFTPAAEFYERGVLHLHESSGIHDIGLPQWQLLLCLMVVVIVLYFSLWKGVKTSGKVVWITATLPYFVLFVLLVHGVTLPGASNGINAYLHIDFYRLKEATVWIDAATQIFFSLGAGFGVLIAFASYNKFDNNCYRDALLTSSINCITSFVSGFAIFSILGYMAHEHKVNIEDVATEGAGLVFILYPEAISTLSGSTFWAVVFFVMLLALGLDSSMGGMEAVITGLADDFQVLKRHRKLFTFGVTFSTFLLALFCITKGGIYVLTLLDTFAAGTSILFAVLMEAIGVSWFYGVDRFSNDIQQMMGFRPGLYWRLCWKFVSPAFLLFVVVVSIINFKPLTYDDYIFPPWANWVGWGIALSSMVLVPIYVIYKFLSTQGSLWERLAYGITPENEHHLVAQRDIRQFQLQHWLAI
# Dopamine 1 (D1), sequence (P21728 whole entry): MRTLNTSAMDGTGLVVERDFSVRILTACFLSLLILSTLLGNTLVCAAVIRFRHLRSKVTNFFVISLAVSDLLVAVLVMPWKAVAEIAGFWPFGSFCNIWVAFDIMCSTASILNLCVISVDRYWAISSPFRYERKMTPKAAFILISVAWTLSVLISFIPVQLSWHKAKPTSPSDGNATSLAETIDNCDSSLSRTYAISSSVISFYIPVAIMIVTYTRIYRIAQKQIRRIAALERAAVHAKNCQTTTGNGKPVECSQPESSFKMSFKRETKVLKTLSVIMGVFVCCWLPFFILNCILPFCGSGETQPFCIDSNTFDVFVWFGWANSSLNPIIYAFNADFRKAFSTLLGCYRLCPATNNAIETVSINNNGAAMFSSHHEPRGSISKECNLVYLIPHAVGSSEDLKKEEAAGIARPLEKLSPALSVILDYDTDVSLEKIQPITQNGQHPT
# Serotonin 2A (5-HT2A), sequence (P28223 whole entry): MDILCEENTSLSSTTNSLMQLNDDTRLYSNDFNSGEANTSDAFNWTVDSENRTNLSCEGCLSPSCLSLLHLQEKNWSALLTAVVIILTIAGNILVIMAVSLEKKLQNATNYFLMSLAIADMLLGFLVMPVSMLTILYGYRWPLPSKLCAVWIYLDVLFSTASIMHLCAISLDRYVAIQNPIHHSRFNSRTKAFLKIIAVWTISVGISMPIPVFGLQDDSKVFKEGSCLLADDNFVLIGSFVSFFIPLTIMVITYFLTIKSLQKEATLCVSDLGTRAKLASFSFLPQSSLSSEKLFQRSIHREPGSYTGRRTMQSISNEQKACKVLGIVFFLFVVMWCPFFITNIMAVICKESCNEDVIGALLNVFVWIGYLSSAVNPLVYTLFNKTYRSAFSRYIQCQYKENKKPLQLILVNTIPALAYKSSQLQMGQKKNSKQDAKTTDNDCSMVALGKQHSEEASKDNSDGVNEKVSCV
# κ- opioid receptors (KOR), sequence (P34975 whole entry): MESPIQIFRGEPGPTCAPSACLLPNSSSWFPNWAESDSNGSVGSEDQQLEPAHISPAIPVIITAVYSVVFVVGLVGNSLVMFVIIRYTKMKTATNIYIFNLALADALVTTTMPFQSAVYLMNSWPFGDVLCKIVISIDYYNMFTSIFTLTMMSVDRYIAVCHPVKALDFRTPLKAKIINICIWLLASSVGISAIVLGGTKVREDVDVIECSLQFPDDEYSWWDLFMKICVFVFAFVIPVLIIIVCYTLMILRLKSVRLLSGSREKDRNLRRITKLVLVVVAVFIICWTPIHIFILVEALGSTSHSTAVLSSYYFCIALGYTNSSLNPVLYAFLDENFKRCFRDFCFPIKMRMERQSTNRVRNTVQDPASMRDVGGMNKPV
# Dopamine Transporter (DAT), sequence (Q01959 whole entry): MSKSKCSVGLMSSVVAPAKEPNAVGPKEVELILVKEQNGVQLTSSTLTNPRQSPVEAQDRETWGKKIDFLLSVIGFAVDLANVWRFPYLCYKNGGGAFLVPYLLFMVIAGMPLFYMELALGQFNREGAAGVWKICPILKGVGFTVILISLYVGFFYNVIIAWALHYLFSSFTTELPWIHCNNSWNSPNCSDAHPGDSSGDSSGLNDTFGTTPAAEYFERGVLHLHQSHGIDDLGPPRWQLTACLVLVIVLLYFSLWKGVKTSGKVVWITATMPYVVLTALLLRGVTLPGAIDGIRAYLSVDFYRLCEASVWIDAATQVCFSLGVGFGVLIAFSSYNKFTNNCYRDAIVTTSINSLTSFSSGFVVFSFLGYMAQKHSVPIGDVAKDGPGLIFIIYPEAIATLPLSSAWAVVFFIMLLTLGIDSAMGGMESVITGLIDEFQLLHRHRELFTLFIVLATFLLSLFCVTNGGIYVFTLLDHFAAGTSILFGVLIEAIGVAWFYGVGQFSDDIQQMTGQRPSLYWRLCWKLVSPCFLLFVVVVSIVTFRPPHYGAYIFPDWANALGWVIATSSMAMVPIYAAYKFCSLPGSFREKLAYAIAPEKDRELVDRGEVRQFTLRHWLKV
# Sigma1, sequence (Q9R0C9 whole entry): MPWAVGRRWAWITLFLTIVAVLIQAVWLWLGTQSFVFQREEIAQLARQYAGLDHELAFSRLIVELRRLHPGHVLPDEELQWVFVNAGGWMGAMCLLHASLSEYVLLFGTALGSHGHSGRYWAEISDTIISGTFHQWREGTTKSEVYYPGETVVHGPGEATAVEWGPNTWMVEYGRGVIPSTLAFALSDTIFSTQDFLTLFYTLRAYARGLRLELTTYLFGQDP
Compound,Ki [1] [µM],Ki [3] [µM],Ki [4] [µM],Ki [5] [µM],"MES (30) N/F, animals active over tested ([6]; 0.5 h)","MES (30) N/F, animals active over tested ([6]; 4.0 h)","MES (100) N/F, animals active over tested ([6]; 4.0 h)",Ki [7] [µM],"TOX comments ([8]; 300 mg/kg, 0.5 h)","TOX (30) N/F, animals toxic over tested ([8]; 0.5 h)","TOX (30) N/F, animals toxic over tested ([8]; 4.0 h)","TOX (100) N/F, animals toxic over tested ([8]; 100 mg/kg, 0.5 h)","TOX (100) N/F, animals toxic over tested ([8]; 100 mg/kg, 4.0 h)","TOX (300) N/F, animals toxic over tested ([8]; 300 mg/kg, 0.5 h)","scMET (30) N/F, animals active over tested ([9]; 0.5 h)","scMET (30) N/F, animals active over tested ([9]; 4.0 h)","scMET (100) N/F, animals active over tested ([9]; 0.5 h)","scMET (100) N/F, animals active over tested ([9]; 4.0 h)",Ki [10] [µM],Ki [11] [µM],other results
"NC1(c2ccccc2)CC2CCC1C2 (stereo not drawn) [Compound 4a, 2-phenylbicyclo[2.2.1]heptan-2-amine]",2.2,> 10,> 10,> 10,0/1 0/1,0/1 0/1,1/1,0.995,Death,0/4,0/2,8/8,0/2,4/4 /,0/1 0/1,0/1 0/1,0/1 0/1,0/1 0/1,> 10,> 10,"% inhibition of 1 nM [3H] (+)-MK-801 [2]: greater than 90%; IC50 [2]: 13.3 ± 0.63 µM; Ki [2]: 8.45 µM; TOX comments ([8]; 100 mg/kg, 0.5 h): Severe Tremors, Death following clonic seizure; Ki [12]: > 10 µM; Ki [13]: > 10 µM; Ki [14]: > 10 µM"
"NC1(c2ccc(F)cc2)CC2CCC1C2 (stereo not drawn) [Compound 4b, 2-(4-fluorophenyl)bicyclo[2.2.1]heptan-2-amine]",> 10,> 10,> 10,> 10,0/1 0/1,0/1 0/1,0/3,> 10,Death following clonic seizure,0/4,0/2,8/8,0/4,4/4 /,0/1 0/1,0/1 0/1,0/1 0/1,0/1 0/1,> 10,> 10,"MES (100) N/F, animals active over tested ([6]; 0.5 h): 3/3; TOX comments ([8]; 100 mg/kg, 0.5 h): Severe Tremors, Clonic seizures; Ki [12]: > 10 µM; Ki [13]: > 10 µM; Ki [14]: > 10 µM"
"c1ccc(C2(NCCN3CCCCC3)CC3CCC2C3)cc1 (stereo not drawn) [Compound 5a, 2-Phenyl-N-(2-(piperidin-1-yl)ethyl)bicyclo[2.2.1]heptan-2-amine]",> 10,2.64,> 10,> 10,0/1 0/1,0/1 0/1,1/3,> 10,Death,0/4,0/2,8/8,0/4,4/4 /,0/1 0/1,0/1 0/1,0/1 0/1,0/1 0/1,> 10,0.876,"affinity for NMDA (in words) [2]: highest affinity for NMDA; % inhibition of 1 nM [3H] (+)-MK-801 [2]: greater than 90%; IC50 [2]: 7.86 ± 1.64 µM; Ki [2]: 5.28 µM; MES protection (in words) [6]: MES neuroprotection activity; MES (100) N/F, animals active over tested ([6]; 0.5 h): 3/3; MES neuroprotective activity (in words) [6]: greatest degree of protection from MES induced neural damage and death; TOX comments ([8]; 100 mg/kg, 0.5 h): Clonic seizures; toxicity profile (in words) ([8]; mouse, in vivo): acceptable toxicity profile; Ki [12]: > 10 µM; Ki [13]: > 10 µM; Ki [14]: > 10 µM"
"c1ccc(C2(NCCN3CCOCC3)CC3CCC2C3)cc1 (stereo not drawn) [Compound 5c, N-(2-morpholinoethyl)-2-phenylbicyclo [2.2.1] heptan-2-amine]",> 10,> 10,> 10,> 10,0/1 0/1,0/1 0/1,0/3,> 10,Death following clonic seizure; also recorded: Clonic seizures,0/4,0/2,6/8,0/4,4/4,0/1 0/1,0/1 0/1,0/1 0/1,0/1 0/1,2.57,0.988,"affinity for NMDA (in words) [2]: did not exhibit significant affinity; MES (100) N/F, animals active over tested ([6]; 0.5 h): 2/3; MES neuroprotective activity (in words) [6]: displayed MES neuroprotective activity; TOX comments ([8]; 100 mg/kg, 0.5 h): Clonic seizures; TOX comments ([8]; 300 mg/kg, 4 h): Death; TOX (300) N/F, animals toxic over tested ([8]; 300 mg/kg, 4.0 h): 1/1; scMET (300) N/F, animals active over tested ([9]; 0.5 h): 0/1; scMET (300) N/F, animals active over tested ([9]; 4.0 h): 0/0; Ki [12]: > 10 µM; Ki [13]: > 10 µM; Ki [14]: > 10 µM"
"c1ccc(C2(NCCN3CCCC3)CC3CCC2C3)cc1 (stereo not drawn) [Compound 5e, 2-Phenyl-N-(2-(pyrrolidin-1-yl)ethyl) bicyclo[2.2.1]heptan-2-amine]",> 10,> 10,> 10,> 10,0/1 0/1,0/1 0/1,0/3 0/3,> 10,Diarrhea; also recorded: Unable to grasp rotorod; also recorded: Death,0/4,0/2,0/8,0/4,4/4 /,0/1 0/1,0/1 0/1,0/1 0/1,0/1 0/1,3.62,4.51,"% inhibition of 1 nM [3H] (+)-MK-801 [2]: greater than 90%; IC50 [2]: 8.48 ± 3.11 µM; Ki [2]: 5.67 µM; MES protection (in words) [6]: all protective in the MES test at the dose of 100 mg/kg except for compound 5e; MES (100) N/F, animals active over tested ([6]; 0.5 h): 0/3 0/3; scMET (300) N/F, animals active over tested ([9]; 0.5 h): 0/1; scMET (300) N/F, animals active over tested ([9]; 4.0 h): 0/0; Ki [12]: > 10 µM; Ki [13]: > 10 µM; Ki [14]: > 10 µM"
(+)-MK-801 [reference compound],,,,,,,,,,,,,,,,,,,,,"Kd ([2]; read-out: Kd for (+)-MK-801 binding, saturation conditions, homologous binding assay): 0.00175 µM; Ki ([2]; reference): 0.00136 µM"
